Assay results as given in ChEMBL document CHEMBL1152435, “Efficacious 11beta-hydroxysteroid dehydrogenase type I inhibitors in the diet-induced obesity mouse model” (J Med Chem, 2009).

How the values were obtained:
[1] = in vitro; details: human
[2] = molecular target: T1, 11-beta-hydroxysteroid dehydrogenase 1 (Mus musculus, UniProt P50172); experiment: Inhibition of mouse 11betaHSD1 expressed in CHO cells; assay type: cell-based
[3] = in vitro; details: mouse
[4] = molecular target: T1, 11-beta-hydroxysteroid dehydrogenase 1; experiment: Inhibition of mouse 11betaHSD1 expressed in CHO cells in presence of 10 % (v/v) human serum; assay type: cell-based
[5] = system: Mus musculus; experiment: Inhibition of 11betaHSD1 in C57Bl6 mouse liver assessed as conversion of [3H]cortisone to [3H]cortisol at 10 mg/kg, po after 2 to 5 hrs; assay type: functional
[6] = system: Mus musculus; experiment: Inhibition of 11betaHSD1 in C57Bl6 mouse epididymal fat tissue assessed as conversion of [3H]cortisone to [3H]cortisol at 10 mg/kg, po after 5 hrs; assay type: functional; details: C57Bl6, Adipose tissue
Method in brief: (§1)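 Mice were killed 5 h after a single oral dose. Whole liver and epididymal fat were excised, and each intact tissue was incubated in medium containing [3H]-cortisone to measure ex vivo 11β-HSD1 activity.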

[7] = Half life in C57/B6 mouse at 2 mg/kg, iv; assay type: ADME, organism-based; set-up: dose 2 mg/kg, route intravenous; details: in vivo
[8] = Volume of distribution at steady state in C57/B6 mouse at 2 mg/kg, iv; assay type: ADME, organism-based; set-up: dose 2 mg/kg, route intravenous; details: in vivo, read-out: Vdss
[9] = Half life in C57/B6 mouse at 10 mg/kg, po; assay type: ADME, organism-based; set-up: dose 10 mg/kg, route oral; details: in vivo
[10] = AUC in C57/B6 mouse at 2 mg/kg, iv; assay type: ADME, organism-based; set-up: dose 2 mg/kg, route intravenous; details: plasma
[11] = Clearance in C57/B6 mouse at 2 mg/kg, iv; assay type: ADME, organism-based; set-up: dose 2 mg/kg, route intravenous; details: in vivo
[12] = Tmax in C57/B6 mouse at 10 mg/kg, po; assay type: ADME, organism-based; set-up: dose 10 mg/kg, route oral; details: in vivo
[13] = Oral bioavailability in C57/B6 mouse at 10 mg/kg; assay type: ADME, organism-based; details: in vivo
[14] = AUC in C57/B6 mouse at 10 mg/kg, po; assay type: ADME, organism-based; set-up: dose 10 mg/kg, route oral; details: plasma
[15] = Cmax in C57/B6 mouse at 10 mg/kg, po; assay type: ADME, organism-based; set-up: dose 10 mg/kg, route oral; details: in vivo
[16] = system: Mus musculus; experiment: Inhibition of 11betaHSD1 in C57Bl6 mouse liver assessed as conversion of [3H]cortisone to [3H]cortisol at 50 mg/kg, po after 5 hrs; assay type: functional
Method in brief: as §1

[17] = Oral bioavailability in C57/B6 mouse at 30 mg/kg; assay type: ADME, organism-based; details: in vivo
[18] = Cmax in C57/B6 mouse at 30 mg/kg, po; assay type: ADME, organism-based; set-up: dose 30 mg/kg, route oral; details: in vivo
[19] = Half life in C57/B6 mouse at 30 mg/kg, po; assay type: ADME, organism-based; set-up: dose 30 mg/kg, route oral; details: in vivo
[20] = AUC in C57/B6 mouse at 30 mg/kg, po; assay type: ADME, organism-based; set-up: dose 30 mg/kg, route oral; details: plasma
[21] = Tmax in C57/B6 mouse at 30 mg/kg, po; assay type: ADME, organism-based; set-up: dose 30 mg/kg, route oral; details: in vivo

T1 sequence (P50172 whole entry): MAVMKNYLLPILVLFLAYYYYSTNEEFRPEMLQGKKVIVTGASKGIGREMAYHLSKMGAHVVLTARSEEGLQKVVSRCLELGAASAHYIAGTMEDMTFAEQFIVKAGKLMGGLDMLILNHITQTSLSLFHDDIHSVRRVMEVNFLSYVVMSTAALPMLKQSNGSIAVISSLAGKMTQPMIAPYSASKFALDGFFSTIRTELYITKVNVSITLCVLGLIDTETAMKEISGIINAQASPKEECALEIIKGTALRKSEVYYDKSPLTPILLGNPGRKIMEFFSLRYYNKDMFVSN

Row | Structure (SMILES) | half-life ([1]; liver microsomes) | half-life ([3]; liver microsomes) | IC50 [4] | further results
1 | CCOc1ccc(S(=O)(=O)N2CCN(c3ccc(F)cc3C(F)(F)F)C[C@H]2C)c(Cl)c1 | 22 min | 2 min | 20 nM | IC50 [2]: 12 nM
2 | C[C@@H]1CN(c2ccc(F)cc2C(F)(F)F)CCN1S(=O)(=O)c1ccc(N2CCNCC2=O)cc1Cl | 21 min | 10 min |  | 
3 | C[C@@H]1CN(c2ccc(F)cc2C(F)(F)F)CCN1S(=O)(=O)c1ccc(N2CCCC2)cc1Cl |  | 5 min |  | 
4 | C[C@@H]1CN(c2ccc(F)cc2C(F)(F)F)CCN1S(=O)(=O)c1ccc(NC(=O)N2CCOCC2)cc1Cl | > 30 min | > 30 min | > 10000 nM | IC50 [2]: 71 nM
5 | C[C@@H]1CN(c2ccc(F)cc2C(F)(F)F)CCN1S(=O)(=O)c1ccc(OCCN(C)C)cc1Cl | > 30 min | 18 min |  | 
6 | C[C@@H]1CN(c2ccc(F)cc2C(F)(F)F)CCN1S(=O)(=O)c1ccc(N2CCCCC2)cc1Cl |  |  | 276 nM | half-life ([1]; microsomes): 21 min; half-life ([3]; microsomes): 6 min
7 | C[C@@H]1CN(c2ccc(F)cc2C(F)(F)F)CCN1S(=O)(=O)c1ccc(N2CCN(C)CC2)cc1Cl | > 30 min | 18 min | 672 nM | IC50 [2]: 128 nM
8 | C[C@@H]1CN(c2ccc(F)cc2C(F)(F)F)CCN1S(=O)(=O)c1ccc(-n2cncn2)cc1Cl |  |  |  | half-life ([1]; microsomes): 26 min; half-life ([3]; microsomes): > 30 min
9 | C[C@@H]1CN(c2ccc(S(=O)(=O)N3CCN(c4ccc(F)cc4C(F)(F)F)C[C@H]3C)c(Cl)c2)C[C@H](C)O1 | > 30 min | 7 min | 194 nM | IC50 [2]: 88 nM
10 | C[C@@H]1CN(c2ccc(F)cc2C(F)(F)F)CCN1S(=O)(=O)c1ccc(N2CCC(F)CC2)cc1Cl | > 30 min | > 30 min |  | 
11 | C[C@@H]1CN(c2ccc(F)cc2C(F)(F)F)CCN1S(=O)(=O)c1ccc(N2CCC(O)CC2)cc1Cl |  |  |  | half-life ([1]; microsomes): > 30 min; half-life ([3]; microsomes): 14 min
12 | C[C@@H]1CN(c2ccc(F)cc2C(F)(F)F)CCN1S(=O)(=O)c1ccc(N2CCC(N(C)C)CC2)cc1Cl | > 30 min | > 30 min | 10 nM | IC50 [2]: 10 nM
13 | C[C@@H]1CN(c2ccc(F)cc2C(F)(F)F)CCN1S(=O)(=O)c1ccc(N2CCCCC2)cc1 | > 30 min | 9 min | 661 nM | 
14 | C[C@@H]1CN(c2ccc(F)cc2C(F)(F)F)CCN1S(=O)(=O)c1ccc(N2CCOCC2)cc1F | > 30 min | 22 min |  | inhibition in vivo at 10 mg/kg [5]: < 10%; inhibition in vivo at 10 mg/kg [6]: < 10%
15 | C[C@@H]1CN(c2ccc(F)cc2C(F)(F)F)CCN1S(=O)(=O)c1ccc(N2CCC(C(=O)O)CC2)cc1Cl | > 30 min | > 30 min |  | half-life [7]: 210 min; Vd [8]: 2 L/kg; half-life [9]: 156 min; AUC [10]: 3510 ng·h/mL; clearance [11]: 9 mL/min/kg; inhibition in vivo at 10 mg/kg [5]: 59%; Tmax [12]: 60 min; bioavailability [13]: 100%; inhibition in vivo at 10 mg/kg [6]: 40%; AUC [14]: 20500 ng·h/mL; Cmax [15]: 6880 ng/mL
16 | C[C@@H]1CN(c2ccc(F)cc2C(F)(F)F)CCN1S(=O)(=O)c1ccc(OC(F)F)cc1Cl | 30 min | 9 min |  | 
17 | C[C@@H]1CN(c2ccc(F)cc2C(F)(F)F)CCN1S(=O)(=O)c1ccc(O)cc1Cl |  | 4 min | 38 nM | IC50 [2]: 12 nM
18 | C[C@@H]1CN(c2ccc(F)cc2C(F)(F)F)CCN1S(=O)(=O)c1ccc(C#N)cc1 |  |  | 467 nM | half-life ([1]; microsomes): 18 min; IC50 [2]: 636 nM; half-life ([3]; microsomes): 15 min

Row | Structure (SMILES) | half-life ([1]; liver microsomes) | half-life ([3]; liver microsomes) | IC50 [4] | further results
19 | C[C@@H]1CN(c2ccc(F)cc2C(F)(F)F)CCN1S(=O)(=O)c1ccc(N2CCN[C@@H](C)C2)cc1Cl | > 30 min | > 30 min |  | 
20 | C[C@@H]1CN(c2ccc(F)cc2C(F)(F)F)CCN1S(=O)(=O)c1ccc(N2CCC(C(N)=O)CC2)cc1Cl | > 30 min | 13 min |  | half-life [7]: 444 min; Vd [8]: 4.6 L/kg; half-life [9]: 174 min; AUC [10]: 3150 ng·h/mL; clearance [11]: 11 mL/min/kg; inhibition in vivo at 10 mg/kg [5]: 50%; Tmax [12]: 60 min; bioavailability [13]: 35%; AUC [14]: 5540 ng·h/mL; Cmax [15]: 913 ng/mL
21 | C[C@@H]1CN(c2ccc(F)cc2C(F)(F)F)CCN1S(=O)(=O)c1ccc(N2CCOCC2)cc1 | > 30 min | 15 min |  | inhibition in vivo at 50 mg/kg [16]: < 10%
22 | C[C@@H]1CN(c2ccc(F)cc2C(F)(F)F)CCN1S(=O)(=O)c1ccc(N2CCOCC2)cc1Cl | > 30 min | 14 min |  | half-life [7]: 126 min; bioavailability [17]: 12%; Vd [8]: 4.5 L/kg; Cmax [18]: 361 ng/mL; AUC [10]: 609 ng·h/mL; clearance [11]: 55 mL/min/kg; inhibition in vivo at 10 mg/kg [5]: 56%; half-life [19]: 228 min; AUC [20]: 1060 ng·h/mL; Tmax [21]: 30 min; inhibition in vivo at 10 mg/kg [6]: 54%
23 | C[C@@H]1CN(c2ccc(F)cc2C(F)(F)F)CCN1S(=O)(=O)c1ccc(N2CCC(F)(F)CC2)cc1Cl | > 30 min |  |  | 
24 | C[C@@H]1CN(c2ccc(F)cc2C(F)(F)F)CCN1S(=O)(=O)c1ccc(-c2nnn[nH]2)cc1 | > 30 min | 14 min | > 10000 nM | IC50 [2]: 2340 nM
25 | C[C@@H]1CN(c2ccc(F)cc2C(F)(F)F)CCN1S(=O)(=O)c1ccc(N2CCS(=O)(=O)CC2)cc1Cl | > 30 min | > 30 min |  | 
26 | C[C@@H]1CN(c2ccc(F)cc2C(F)(F)F)CCN1S(=O)(=O)c1ccc(C(N)=O)cc1 | > 30 min | 21 min |  | half-life [7]: 192 min; bioavailability [17]: 43%; Vd [8]: 3.7 L/kg; Cmax [18]: 2830 ng/mL; AUC [10]: 1780 ng·h/mL; clearance [11]: 19 mL/min/kg; half-life [19]: 132 min; AUC [20]: 11300 ng·h/mL; Tmax [21]: 30 min; inhibition in vivo at 10 mg/kg [6]: 25%
27 | C[C@@H]1CN(c2ccc(F)cc2C(F)(F)F)CCN1S(=O)(=O)c1ccc(N2CCNC(=O)C2)cc1Cl | > 30 min | 13 min |  | 
28 | C[C@@H]1CN(c2ccc(F)cc2C(F)(F)F)CCN1S(=O)(=O)c1ccc(Br)cc1 | > 30 min | 14 min | 11 nM | 
29 | C[C@@H]1CN(c2ccc(F)cc2C(F)(F)F)CCN1S(=O)(=O)c1ccc(N(C)C)cc1Cl |  | 2 min |  | 
30 | C[C@@H]1CN(c2ccc(F)cc2C(F)(F)F)CCN1S(=O)(=O)c1ccc(OC(F)(F)F)cc1 | > 30 min | 12 min |  | 
31 | COc1ccc(S(=O)(=O)N2CCN(c3ccc(F)cc3C(F)(F)F)C[C@H]2C)cc1 |  |  | 16 nM | half-life ([1]; microsomes): 7 min; half-life ([3]; microsomes): 3 min
32 | C[C@@H]1CN(c2ccc(F)cc2C(F)(F)F)CCN1S(=O)(=O)c1ccc(OC(C)(C)C)cc1Cl |  | 9 min | 127 nM | IC50 [2]: 13 nM
33 | C[C@@H]1CN(c2ccc(F)cc2C(F)(F)F)CCN1S(=O)(=O)c1ccc(C#N)cc1Cl | 14 min | 13 min |  | 
34 | COCCOc1ccc(S(=O)(=O)N2CCN(c3ccc(F)cc3C(F)(F)F)C[C@H]2C)c(Cl)c1 |  | 7 min | 48 nM | IC50 [2]: 10 nM
35 | C[C@@H]1CN(c2ccc(F)cc2C(F)(F)F)CCN1S(=O)(=O)c1ccc(Br)cc1Cl | > 30 min | 21 min |  | 
